From article PMC11022046 (iScience, 2024)
Where a name gives a salt, the structure may show the parent alone.

What was measured:
H1299 cells [1] = assay: Mitochondrial structure by electron microscopy; format: cell-based, human; settings: H1299, 48 h, 1 or 2 μM
Procedure, shortened: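 H1299 cells (1.75 × 10⁵ per 10 cm plate) exposed 48 h to 1 or 2 μM or to DMSO, then scraped and pelleted. Pellets fixed 4 h at room temperature in 2.0% paraformaldehyde/2.5% glutaraldehyde in 0.1 M cacodylate, pH 7.2. Post-fixed in 1.0% osmium tetroxide for 1 h; en bloc 2% aqueous uranyl acetate, 20 min, 60°C. Three biological replicates.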

H1299 lung cancer cells [2] = assay: SRB proliferation assay; format: cell-based; settings: Homo sapiens, NCI-H1299, 72 h, read-out: SRB IC50
Procedure, shortened: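 H1299 cells (RPMI/10% FBS) seeded the day before, then given serial half dilutions from 20 μM down to 0.078 μM for 72 h. Fixed in cold 10% TCA for 1 h and stained 15 min with 0.4% SRB. Washed with water and 1% acetic acid, dye dissolved in 10 mM Tris pH 10.5, OD read at 560 nm. Normalized to DMSO; IC₅₀ with 95% CI by nonlinear regression. Three biological × three technical replicates.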

H1299 cells [3] = assay: 3D spheroid invasion assay; format: cell-based, human; settings: H1299 spheroids in basement membrane matrix, 2 μM, 48 h
Procedure, shortened: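 H1299 spheroids formed over 3 days from 3 × 10³ cells/well in low-attachment wells. Embedded in Matrigel containing 0.5, 1 or 2 μM compound, with compound also in the medium, and incubated 48 h. Imaged at Day 0 and Day 2 with a 4× objective; perimeter outlined. Invasion area = Day 2 area minus Day 0 area. At least four spheroids per treatment in each of three biological replicates.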

[4] = In vivo pharmacokinetics, single IP dose; design: species or system BALB/c mice
Procedure, shortened: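 Female BALB/c mice (8–14 weeks) given 5 mg/kg by single IP injection in 1% DMSO/99% water. Plasma sampled at 0.25, 0.5, 1, 2, 4, 6, 8 and 24 h. Compound quantified by LC-MS/MS with calibration standards and QC samples. Terminal elimination half-life and maximum concentration derived; n = 3 mice per treatment.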

H1299 cells [5] = assay: Extracellular lactate assay; format: cell-based, human; settings: H1299, 1 and 2 μM, 48 h
Procedure, shortened: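 H1299 seeded at 3.75 × 10⁴ or 7.5 × 10⁴ cells/well, then treated 48 h with 1 or 2 μM or with DMSO. Medium passed through a 3K cutoff filter at 14,000 × g, 15 min, 4°C. Lactate measured with a WST-based kit on medium diluted 1:20, in triplicate, against a standard curve. Values normalized to cell count and DMSO; three biological replicates.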

H1299 cells [6] = assay: TMRM flow cytometry with oligomycin; format: cell-based, human; settings: H1299, 1 μM, 48 h, + 1 μM oligomycin, mean of three replicates
Procedure, shortened: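 H1299 cells (1.75 × 10⁵ per 10 cm plate) exposed 48 h to 1 μM or to DMSO. Attached and floating cells pooled and stained with 2 nM TMRM in phenol-red-free RPMI with 2% dialyzed FBS for 30 min at 37°C. Oligomycin (1 μM) added during the TMRM incubation, then flow cytometry. Three biological replicates.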

H1299 lung cancer cells [7] = assay: WST-8 proliferation assay; format: cell-based; settings: Homo sapiens, NCI-H1299, 72 h, read-out: WST IC50
Procedure, shortened: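 H1299 cells (RPMI/10% FBS) seeded the day before, then given serial half dilutions from 20 μM down to 0.078 μM for 72 h. WST-8 reagent added to the medium at 1:10, 2 h at 37°C, OD read at 450 nm; both adherent and non-adherent cells counted. Normalized to DMSO; IC₅₀ with 95% CI by nonlinear regression. Three biological × three technical replicates.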

[8] = Caco-2 permeability assay; format: in vitro ADME; settings: human
Procedure, shortened: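 Caco-2 monolayers grown to confluence on transwells, with integrity checked by TEER. Test compound (5 μM) added to the apical or the basolateral side to give transport direction. After 2 h, donor and receiver samples quantified by LC-MS/MS. Lucifer Yellow used to check leakage. Propranolol (high absorption) and digoxin (high efflux) served as controls.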

[9] = female, BALB/c, mouse, plasma, ip, 5 mg/kg

For `CCCCC(CC)CNC(=N)NC(=N)NCCCCCCNC(=N)NC(=N)NCC(CC)CCCC` (stereo not shown) [Alexidine, Alexidine dihydrochloride], the “effect on mitochondrial structure” value (H1299 cells [1]) was “disrupted mitochondrial structure”, the IC50 (H1299 lung cancer cells [2]) was 1000 nM and the “invasive area, % of the control” value (H1299 cells [3]) was 36.8%. For the same molecule, the Cmax [4, 9] was 268 ng/mL, the half-life [4, 9] was 9.5 h and the tolerability in mice ([4]; mice, IP) was “tolerated in mice”. The “effect on extracellular lactate” value (H1299 cells [5]) was “increased lactate concentration”, the “percentage of cells unable to hyperpolarize with oligomycin (TMRM-low population)” value (H1299 cells [6]) was 18.1% and the IC50 (H1299 lung cancer cells [7]) was 2500 nM. It also gave an efflux ratio at 2 h, 5 μM [8] greater than 5.37.
